Here are results for seven molecules from article PMC10091778 (Drug Development Research, 2022).

Data set [1] relates to colorectal cancer cell line HCT‐116. The settings on record: read-out: IC50 HCT‐116; antiproliferative; ref Han et al., 2022; cited from earlier work.
The test system of data set [2] is HL‐60 cells. Put plainly: Sub-G1 DNA fragmentation analysis by flow cytometry. The data set is classed as cell-based, human. The note with it: 6 µM, 72 h; mean ± SD; untreated 11.7 ± 1.2%. Background: A flow cytometer gives signals particle by particle.
The test system of data set [3] is HL‐60 cells. As to the kind of experiment: Annexin V / propidium iodide flow cytometry. The class given is cell-based, human. The settings on record: 6 µM, 24 h, mean ± SD; for Early apoptotic cells (AnnV+/PI−): untreated 1.9 ± 0.5%; for Necrotic cells (AnnV−/PI+): untreated 3.6 ± 1.6%; for Late apoptotic cells (AnnV+/PI+): untreated 9.5 ± 2.7%; for Living cells (AnnV−/PI−): untreated 85 ± 3.9%. The gist of the method:
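HL-60 cells (100,000) were treated for 24 h at 1, 3 or 6 µM, then resuspended in Annexin V binding buffer (0.01 M HEPES, 0.14 M NaCl, 2.5 mM CaCl2). Annexin V-Alexa 488 was added for 15 min in the dark at room temperature, then PI (10 µg/ml). Quadrant percentages were taken by flow cytometry; three biological replicates, mean ± SD; two-tailed t test against untreated.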

Data set [4] concerns HL‐60 cells. Put plainly: Cell cycle analysis by flow cytometry. The class given is cell-based, human. The note with it: 72 h.
In data set [5] the test system is 4T1 murine triple negative breast cancer cells. As to the kind of experiment: Resazurin cell viability assay on 4T1 cells. The data set is classed as cell-based. The settings on record: Mus musculus, 4T1, 72 h, read-out: IC50 4T1. The gist of the method:
(§1)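 Cells were seeded in 96-well plates (4T1 10,000, A549 10,000, HL-60 20,000 per well), with adherent lines settling overnight. Test compound came from a 10 mM DMSO stock, serially diluted in medium to 1.56–50 µM (some 39 nM–12.5 µM), for 72 h; three biological replicates. Resazurin (0.15 mg/ml stock, 20 µl per 100 µl) ran 2 h at 37 °C, read at 530/580 nm. Viability was set against untreated and blank wells; IC50 from curves.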

The test system of data set [6] is HL‐60 cells. Put plainly: Mitochondrial membrane depolarization by JC-1 staining. The class given is cell-based, human. The note with it: 16 h, untreated 7.6 ± 0.6%; for Cells with green JC‐1 accumulation (depolarized MMP): 3 µM; for Cells with green JC‐1 monomers (depolarized MMP): 6 µM.
Data set [7] relates to 4T1, A549, and HL‐60 cells. The class given is cell-based. The settings on record: resazurin assay, 72 h, up to 50 µM, three cancer cell lines. The essentials:
as §1
Background: Alamar Blue is a resazurin reagent that responds to reducing activity.

For data set [8], the system named is HL‐60 human acute promyelocytic leukemia cells. As to the kind of experiment: Resazurin cell viability assay on HL-60 cells. The class given is cell-based. The settings on record: HL-60, 72 h, read-out: IC50 HL‐60. The essentials: as §1
Data set [9] concerns 4T1 breast carcinoma cells. Put plainly: 4T1 murine breast cancer model. The class given is in vivo, BALB/c mice. The note with it: 27th day; 60 mg/kg daily i.p.; mean ± SEM, n = 10; untreated 768 ± 134.
In data set [10] the test system is Hep3B hepatocellular carcinoma cells. The settings on record: 35 µM for 24 h; ref Lu et al., 2022; cited from earlier work.
Data set [11] deals with A431 epidermoid carcinoma cancer cell line. The note with it: 15 µM treatment; ref LaBarbera et al., 2009; cited from earlier work.

Consider Hemimycalin C, for which the IC50 (in general, the concentration needed to halve the response being measured) in data set [1] is 18.6 µM.

As to Hemimycalin D, the IC50 in data set [1] is 17.1 µM.

Regarding `Nc1nc(-c2cccc(NC(=O)c3cc4cc(Br)ccc4[nH]3)c2)c(C(=O)c2ccccc2)[nH]1` [Compound 28, N‐(3‐(2‐amino‐5‐benzoyl‐1H‐imidazol‐4‐yl)phenyl)‐5‐bromo‐1H‐indole‐2‐carboxamide], the “DNA fragmentation (sub‐G1 population) of HL‐60 cells” value in the data set with HL‐60 cells [2] turned out to be 56.5 ± 2.8%. Further, in the data set on HL‐60 cells [3], the “Early apoptotic cells (AnnV+/PI−)” value came to 23.4 ± 1%, the “Necrotic cells (AnnV−/PI+)” value was 2.1 ± 0.4%, the “Late apoptotic cells (AnnV+/PI+)” value was 43.4 ± 1.2% and the “Living cells (AnnV−/PI−)” value is given as 31.1 ± 0.8%. The “Cells in G2/M phase” value in the data set with HL‐60 cells [4] (3 µM, untreated 17.3 ± 1.7%) was 21.0 ± 0.5%. Besides, the “Effect on cell cycle distribution, in words” value in the data set on HL‐60 cells [4] is listed as “significantly disturbed cell cycle distribution”. For the same molecule, the IC50 in [5] came out at 13 µM. In the data set on HL‐60 cells [6], the “Cells with green JC‐1 accumulation (depolarized MMP)” value is listed as 10.4 ± 0.2% and the “Cells with green JC‐1 monomers (depolarized MMP)” value amounted to 50.3 ± 0.7%. The “Cytotoxic / antiproliferative activity in words” value in data set [7] is “hampered the viability of all three tested cell lines”. The IC50 in [8] was 2.91 µM.

As to `Nc1nc(-c2cccc(NC(=O)c3cc4cc(Cl)ccc4[nH]3)c2)c(C(=O)c2ccccc2)[nH]1` [Compound 29, N‐(3‐(2‐amino‐5‐benzoyl‐1H‐imidazol‐4‐yl)phenyl)‐5‐chloro‐1H‐indole‐2‐carboxamide], the “DNA fragmentation (sub‐G1 population) of HL‐60 cells” value with HL‐60 cells [2] turned out to be 64.3 ± 2.1%. Further, in the data set with HL‐60 cells [3], the “Early apoptotic cells (AnnV+/PI−)” value came out at 11.4 ± 1.1%, the “Necrotic cells (AnnV−/PI+)” value stood at 5.9 ± 1.1%, the “Late apoptotic cells (AnnV+/PI+)” value is given as 44.7 ± 4.8% and the “Living cells (AnnV−/PI−)” value was 37.8 ± 4.6%. The 4T1 tumor volume in [9] is given as 443 ± 54 mm^3. The IC50 in data set [5] amounted to 3.1 µM. Besides, in the data set on HL‐60 cells [6], the “Cells with green JC‐1 accumulation (depolarized MMP)” value was 9.4 ± 1.1% and the “Cells with green JC‐1 monomers (depolarized MMP)” value is 29.7 ± 2.1%. Besides, the “Cytotoxic / antiproliferative activity in words” value in data set [7] is reported as “hampered the viability of all three tested cell lines”. In addition, the IC50 in [8] was determined as 4.03 µM.

As for `C=CC(C)(CC/C=C(\C)CCC=C(C)C)S(=O)(=O)CCN=C(N)N` (stereo not drawn) [(−)‐Agelasidine A], in data set [10], the “Apoptosis and mitochondrial effect in Hep3B, in words” value is “Annexin V+ apoptosis and mitochondrial membrane depolarization”.

In the case of Hemimycalin E, the IC50 in data set [1] was 8.6 µM.

Turning to Naamidine A, in data set [11], the “Apoptotic effect in A431, in words” value was “apoptotic effects”.
